Measurements as given in ChEMBL document CHEMBL2203031, “Inhibitors of the NAD(+)-Dependent Protein Desuccinylase and Demalonylase Sirt5” (ACS Med Chem Lett, 2012).
Activity calls are given as the source filed them. The rule behind the calls is not given here.

Experiments:
[1] = target: NAD-dependent protein deacylase sirtuin-5, mitochondrial (Homo sapiens, UniProt Q9NXA8); experiment: Inhibition of SIRT5 using ZK(suc)A substrate after 1 hr by homogeneous fluorescence assay
Method in brief: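 Recombinant Sirt5 reacted with 200 µM succinyl-lysine AMC substrate ZK(s)A and 500 µM NAD+ in pH 8.0 Tris buffer (130 mM NaCl, 3 mM KCl, 1 mM MgCl2, 0.1% PEG8000) with DMSO <2%. Ran 1 h at 37 °C, then trypsin for 2 min at 37 °C. Conversion without inhibitor set to 4–10%. Inhibition calculated against DMSO control, at least two independent runs; IC50 from curve fit.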

[2] = target: T1, NAD-dependent protein deacetylase sirtuin-3, mitochondrial (Homo sapiens, UniProt Q9NTG7); experiment: Inhibition of recombinant SIRT3 using ZMAL substrate after 4 hrs by homogeneous fluorescence assay
T1 sequence (Q9NTG7 whole entry): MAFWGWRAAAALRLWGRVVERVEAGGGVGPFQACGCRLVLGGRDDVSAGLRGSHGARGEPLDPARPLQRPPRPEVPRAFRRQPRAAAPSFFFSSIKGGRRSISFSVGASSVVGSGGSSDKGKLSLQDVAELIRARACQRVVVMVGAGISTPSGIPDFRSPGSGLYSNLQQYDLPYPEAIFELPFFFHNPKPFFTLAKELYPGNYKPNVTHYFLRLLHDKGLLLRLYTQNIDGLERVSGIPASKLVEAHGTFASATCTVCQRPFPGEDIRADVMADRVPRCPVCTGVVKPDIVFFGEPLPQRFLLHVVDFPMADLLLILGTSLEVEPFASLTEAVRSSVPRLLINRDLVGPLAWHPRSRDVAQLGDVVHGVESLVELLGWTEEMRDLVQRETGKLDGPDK

[3] = target: T2, NAD-dependent protein deacetylase sirtuin-1 (Homo sapiens, UniProt Q96EB6); experiment: Inhibition of recombinant SIRT1 using ZMAL substrate after 4 hrs by homogeneous fluorescence assay
T2 sequence (Q96EB6 whole entry): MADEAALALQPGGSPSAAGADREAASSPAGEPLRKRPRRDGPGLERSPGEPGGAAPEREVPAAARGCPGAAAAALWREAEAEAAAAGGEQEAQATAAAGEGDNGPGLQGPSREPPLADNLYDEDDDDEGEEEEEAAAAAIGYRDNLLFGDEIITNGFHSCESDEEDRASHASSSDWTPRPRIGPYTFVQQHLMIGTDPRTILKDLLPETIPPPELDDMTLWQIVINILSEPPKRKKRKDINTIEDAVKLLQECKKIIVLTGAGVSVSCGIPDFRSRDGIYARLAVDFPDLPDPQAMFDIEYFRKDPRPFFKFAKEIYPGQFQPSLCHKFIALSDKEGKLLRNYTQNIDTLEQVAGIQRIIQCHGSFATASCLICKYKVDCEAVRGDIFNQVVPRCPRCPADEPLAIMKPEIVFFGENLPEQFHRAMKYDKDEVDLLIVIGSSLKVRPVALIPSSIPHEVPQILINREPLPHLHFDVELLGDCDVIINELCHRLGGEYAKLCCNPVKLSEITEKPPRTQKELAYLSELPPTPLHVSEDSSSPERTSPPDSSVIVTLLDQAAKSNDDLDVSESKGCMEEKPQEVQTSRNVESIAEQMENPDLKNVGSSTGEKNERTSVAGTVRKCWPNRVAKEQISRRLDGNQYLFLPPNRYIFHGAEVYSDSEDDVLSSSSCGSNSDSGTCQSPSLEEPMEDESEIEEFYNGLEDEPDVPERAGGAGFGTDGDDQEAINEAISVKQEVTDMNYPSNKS

[4] = target: T3, NAD-dependent protein deacetylase sirtuin-2 (Homo sapiens, UniProt Q8IXJ6); experiment: Inhibition of recombinant SIRT2 using ZMAL substrate after 4 hrs by homogeneous fluorescence assay
T3 sequence (Q8IXJ6 whole entry): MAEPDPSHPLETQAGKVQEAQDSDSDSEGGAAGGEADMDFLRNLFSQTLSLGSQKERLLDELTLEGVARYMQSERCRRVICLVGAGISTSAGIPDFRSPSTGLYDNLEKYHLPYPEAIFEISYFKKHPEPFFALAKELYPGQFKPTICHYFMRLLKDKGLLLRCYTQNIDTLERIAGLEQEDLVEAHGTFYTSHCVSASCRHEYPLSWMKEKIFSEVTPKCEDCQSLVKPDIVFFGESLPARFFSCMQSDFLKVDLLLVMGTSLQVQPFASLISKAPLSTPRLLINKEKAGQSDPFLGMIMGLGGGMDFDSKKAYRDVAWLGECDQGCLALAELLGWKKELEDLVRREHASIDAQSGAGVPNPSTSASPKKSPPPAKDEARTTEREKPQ

[5] = target: T4, NAD-dependent protein deacetylase sirtuin-3, mitochondrial (Homo sapiens) (UniProt Q9NTG7); experiment: Inhibition of recombinant SIRT3 using ZMAL substrate at 50 uM after 4 hrs by homogeneous fluorescence assay
T4 sequence (whole entry): T1 sequence (Q9NTG7 whole entry)
Method in brief: (§1)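 Recombinant Sirt1, Sirt2 or Sirt3 incubated with 10.5 µM ZMAL and 500 µM NAD+ in pH 8.0 Tris buffer (137 mM NaCl, 2.7 mM KCl, 1 mM MgCl2) containing 5% DMSO. Ran 4 h at 37 °C, then trypsin developer with 8 mM nicotinamide for 20 min at 37 °C. Fluorescence at Ex 390/Em 460 nm. Conversion without inhibitor held at 10–30%. Inhibition calculated versus DMSO control, at least three independent runs; IC50 by curve fitting.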

[6] = target: T5, NAD-dependent protein deacetylase sirtuin-2 (Homo sapiens) (UniProt Q8IXJ6); experiment: Inhibition of recombinant SIRT2 using ZMAL substrate at 50 uM after 4 hrs by homogeneous fluorescence assay; method in brief: as §1
T5 sequence (whole entry): T3 sequence (Q8IXJ6 whole entry)

Chain of NAD-dependent protein deacylase sirtuin-5, mitochondrial (Q9NXA8 whole entry): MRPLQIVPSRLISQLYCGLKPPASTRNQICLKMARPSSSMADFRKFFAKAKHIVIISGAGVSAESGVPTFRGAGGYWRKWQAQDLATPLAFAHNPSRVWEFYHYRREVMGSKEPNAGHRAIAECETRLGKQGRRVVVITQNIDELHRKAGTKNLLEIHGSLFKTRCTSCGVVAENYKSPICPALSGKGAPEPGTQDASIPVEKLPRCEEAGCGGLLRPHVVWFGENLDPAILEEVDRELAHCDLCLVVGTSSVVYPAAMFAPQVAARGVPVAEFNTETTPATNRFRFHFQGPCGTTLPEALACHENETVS

SMILES | IC50 [4] | inhibition [5] | IC50 ([1]; read-out: IC50) | IC50 ([3]; read-out: IC50) | further results
O=C1CC(c2ccccc2)c2c(ccc3cc(Br)ccc23)O1 (stereo not given) | 1 µM | – | – | – | IC50 [1]: Not Active; IC50 [2]: Not Active; IC50 [3]: Not Active
O=C1NC(=S)NC(=O)C1=Cc1c[nH]c2ccccc12 | 20.3 µM | 14% | 46.5 µM | 5.9 µM | –
CS(=O)(=O)O.Cn1cc(C2=C(c3cn(CCCSC(=N)N)c4ccccc34)C(=O)NC2=O)c2ccccc21 | – | – | – | – | IC50 [1]: Not Active
O=C1NC(=S)NC(=O)C1=Cc1ccc(-c2cccc(Cl)c2Cl)o1 | 10.4 µM | 30% | 3.6 µM | 3.4 µM | –
O=C1NC(=S)NC(=O)C1=Cc1ccc(OCc2ccccc2)cc1 | 9.8 µM | – | 12.6 µM | 10.5 µM | –
COc1ccc2c(C=C3C(=O)NC(=S)NC3=O)cccc2c1 | 11.7 µM | – | 22.4 µM | 6 µM | –
C=CCN1C(=O)/C(=C/c2ccc(-c3cccc(Cl)c3Cl)o2)C(=O)NC1=S | 9.7 µM | 41% | 2.3 µM | 5.3 µM | –
O=C1NC(=S)NC(=O)C1=Cc1ccc(-c2ccccc2)cc1 | – | – | 30 µM | 50.5 µM | IC50 ([2]; read-out: IC50): 40.3 µM
CC(C)c1ccc(C=C2C(=O)NC(=S)NC2=O)cc1 | 14.7 µM | 13% | 39.4 µM | 12.4 µM | –
CC(NC(=O)c1ccccc1/N=C/c1c(O)ccc2ccccc12)c1ccccc1 (stereo not given) [SIRTINOL] | – | 24% | 48.9 µM | – | –
CCN1C(=O)/C(=C/c2ccc(OCc3ccccc3)cc2)C(=O)NC1=S | 14.4 µM | 25% | 12.9 µM | 53.2 µM | –
CCN1C(=O)/C(=C/c2c[nH]c3ccccc23)C(=O)NC1=S | – | inactive | 55.9 µM | 89.3 µM | inhibition [6]: 10%
NC(=O)C1CCCc2c1[nH]c1ccc(Cl)cc21 (stereo not given) | – | – | – | – | IC50 [1]: Not Active
CN1C(=O)/C(=C/c2c[nH]c3ccccc23)C(=O)NC1=S | – | 17% | 27 µM | 42.4 µM | inhibition [6]: 20%
O=C1NC(=S)NC(=O)C1=Cc1cn(Cc2ccccc2)c2ccccc12 | – | – | 16.6 µM | 28.4 µM | inhibition [6]: 20%
Cc1ccc(C(=O)Nc2ccc(S(=O)(=O)O)c3cc(S(=O)(=O)O)cc(S(=O)(=O)O)c23)cc1NC(=O)c1cccc(NC(=O)Nc2cccc(C(=O)Nc3cc(C(=O)Nc4ccc(S(=O)(=O)O)c5cc(S(=O)(=O)O)cc(S(=O)(=O)O)c45)ccc3C)c2)c1 [SURAMIN] | 1.1 µM | – | – | – | IC50 [2]: Not Active
COc1cc(C=C2C(=O)NC(=S)NC2=O)ccc1OCc1ccccc1Cl | 7.5 µM | – | 12.4 µM | 6.7 µM | –
O=C1NC(=S)NC(=O)C1=Cc1ccc(OCc2ccc(Br)cc2)cc1 | 3.4 µM | – | 6.2 µM | 9.9 µM | –
CN1C(=O)/C(=C/c2ccc(OCc3ccccc3)cc2)C(=O)NC1=S | 10 µM | 22% | 17.8 µM | 56.5 µM | –
C=CCN1C(=O)/C(=C/c2ccc(OCc3ccccc3)cc2)C(=O)NC1=S | – | 13% | 67.3 µM | 36.8 µM | inhibition [6]: inactive
O=c1[nH]c(=S)[nH]c(-c2ccccc2)c1Cc1c(O)ccc2ccccc12 [CAMBINOL] | – | – | 42.5 µM | – | –
